Usually CC50 stands for the concentration that lowers cell viability or growth by half. Usually EC50 stands for the midpoint of the concentration-response curve.

Experimental findings from ChEMBL document CHEMBL1144182, “Antimicrobial and cytotoxic arylazoenamines. Part III: antiviral activity of selected classes of arylazoenamines” (Bioorg Med Chem, 2008) are described below.

Activity calls are given as the source filed them. No rule for the calls is given here. Where only a bound is given, the exact number is not on record here.

In one data set the test system is Vaccinia virus. Put plainly: Antiviral activity against VV infected in Vero76 cells assessed as reduction in virus plaque formation after 4 days by MTT assay. Conditions: Orthopoxvirus vaccinia; Vero 76. The class given is functional, organism-based. Background: Tetrazolium assays rely on reduction of a dye to a coloured formazan, in cell work by metabolically active cells.

Data set [1] is described as follows: Cytotoxicity against mock-infected human MT4 cells assessed as reduction in cell viability after 96 hrs by MTT assay. The format is cell-based. The procedure, abridged: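 Exponentially growing MT-4 cells seeded at 1 × 10^5 cells/mL in RPMI-1640 with 10% FCS, penicillin and streptomycin, with or without serial compound dilutions. Incubated at 37 °C, 5% CO2; viability read by MTT after 96 h. CC50 is the concentration reducing mock-infected cell viability by 50%.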

Data set [2] can be described thus: Cytotoxicity against mock-infected BHK cells assessed as reduction in cell viability after 96 hrs by MTT assay. The class given is cell-based, Mesocricetus auratus. Conditions: hamster. The gist of the method:
(§1)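 Cytotoxicity run in parallel with the antiviral assays. MDBK seeded at 6 × 10^5 and BHK at 1 × 10^6 cells/mL in maintenance medium with or without serial compound dilutions. Incubated 48–96 h at 37 °C, 5% CO2, then viability read by MTT. CC50 is the concentration reducing mock-infected cell viability by 50%.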

Data set [3] concerns Bovine viral diarrhea virus 1. Put plainly: Antiviral activity against BVDV infected in MDBK cells assessed as protection against virus-induced cytopathogenicity after 4 days by MTT assay. The class given is functional, organism-based. Conditions: Bovine viral diarrhea virus isolates and strains, 96 h. The gist of the method: (§2)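 MDBK (BVDV) or BHK-21 (YFV) cells were seeded at 3 × 10^4 or 5 × 10^4 cells/well respectively and grown overnight to confluent monolayers at 37 °C in 5% CO2. Monolayers were infected at m.o.i. 0.01 in serum-free medium. After 1 h, MEM Earle's with 1% FCS was added, with or without serial compound dilutions. After 3–4 days at 37 °C, viability was read by MTT. EC50 was taken as 50% protection from virus-induced cytopathogenicity.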
In general terms: Cytopathic effects are the visible damage that an infection or toxin causes in cultured cells.

Data set [4] is described as follows: Cytotoxicity against mock-infected MDBK cells assessed as reduction in cell viability after 96 hrs by MTT assay. The format is cell-based, Bos taurus. Conditions: cattle. The procedure, abridged: as §1
In data set [5] the test system is Vesicular stomatitis virus. The data set is described as follows: Antiviral activity against VSV infected in Vero76 cells assessed as reduction in virus plaque formation after 4 days by MTT assay. The class given is functional, organism-based. Conditions: Vero 76.
Another data set relates to Poliovirus 1. Put plainly: Antiviral activity against Sb1 virus infected in Vero76 cells assessed as reduction in virus plaque formation after 4 days by MTT assay. Conditions: Enterovirus C, Sabin, Vero 76, 96 h. The class given is functional, organism-based.
Data set [6] relates to Human immunodeficiency virus 1. The data set is described as follows: Antiviral activity against HIV1 infected in MT4 cells assessed as virus-induced cytopathogenicity after 4 days. The format is functional, organism-based.
Data set [7] relates to Respiratory syncytial virus. The data set is described as follows: Antiviral activity against RSV infected in Vero76 cells assessed as reduction in virus plaque formation after 4 days by MTT assay. The format is functional, organism-based. Conditions: human respiratory syncytial virus, Vero 76, 96 h.
Another data set deals with Coxsackievirus B2. The data set is described as follows: Antiviral activity against CVB2 infected in Vero76 cells assessed as reduction in virus plaque formation after 4 days by MTT assay. Conditions: Enterovirus B, Vero 76, 96 h. The format is functional, organism-based.
In a further data set the test system is Yellow fever virus. The data set is described as follows: Antiviral activity against YFV infected in BHK21 cells assessed as protection against virus-induced cytopathogenicity after 4 days by MTT assay. The format is functional, organism-based. Conditions: BHK-21, 96 h. The procedure, abridged: as §2
Data set [8] can be described thus: Cytotoxicity against mock-infected african green monkey Vero76 cells assessed as reduction in cell viability after 96 hrs by MTT assay. Conditions: chlorocebus sabaeus. The format is cell-based, Vero.

For the molecule `Cc1ccc(/N=N/C=C2\CCCN2C)cc1`, the result (in the data set with Vaccinia virus; in data set [5]; in [6]) was inactive. Also, the CC50 at 96 h in data set [1], in [2], in data set [4] and in [8] was above 100 µM each time. Further, the EC50 in data set [3] was 20 µM; in the data set with Poliovirus 1 it was above 100 µM; in data set [7], above 100 µM; in the data set on Coxsackievirus B2, 60 µM; with Yellow fever virus, above 100 µM.

`CN1C=C(/N=N/c2cccc(Cl)c2)CCC1`: the outcome (in the data set on Vaccinia virus; in [5]; in data set [6]) was inactive. Further, the 50% cytotoxic concentration (CC50) at 96 h was above 100 µM in data set [1], 85 µM in data set [2], 87 µM in data set [4] and 75 µM in data set [8]. Besides, the EC50 is 12 µM in data set [3]; above 75 µM in the data set with Poliovirus 1; 40 µM in [7]; 34 µM in the data set with Coxsackievirus B2; above 85 µM with Yellow fever virus.

For `O=[N+]([O-])c1cccc(/N=N\C2=C3CCCN3CCC2)c1`, the result (in the data set with Vaccinia virus; in data set [5]; in data set [6]) was inactive. Also, the CC50 at 96 h is above 100 µM in data set [1], 95 µM in data set [2], 68 µM in data set [4] and above 100 µM in [8]. Also, the EC50 in [3] is above 68 µM; in the data set with Poliovirus 1 it was 60 µM; in [7] it was above 100 µM; with Coxsackievirus B2, 54 µM; in the data set with Yellow fever virus, above 95 µM.

Regarding `O=[N+]([O-])c1ccc(/N=N\C2=C3CCCCN3CCC2)cc1`, the result (with Vaccinia virus; in data set [5]; in [6]) was inactive. In addition, the CC50 at 96 h in data set [1] was 91 µM; in data set [2], above 100 µM; in [4], above 100 µM; in data set [8], 100 µM. The EC50 in [3] was 86 µM; with Poliovirus 1 it was above 100 µM; in [7], above 100 µM; in the data set on Coxsackievirus B2 it was 26 µM; in the data set on Yellow fever virus it was at least 100 µM.

Take `COc1ccc(N2CCN(/C=C/N=N/c3ccccc3)CC2)cc1`: the result (with Vaccinia virus; in data set [5]; in data set [6]) was inactive. Moreover, the CC50 at 96 h came out at 29 µM in [1], 46 µM in data set [2], 19 µM in data set [4] and 38 µM in [8]. In addition, the EC50 is above 19 µM in data set [3]; above 38 µM in the data set on Poliovirus 1; 6 µM in [7]; 5 µM with Coxsackievirus B2; above 46 µM in the data set on Yellow fever virus.

For the molecule `CN1CCC/C1=C\N=N\c1ccc(Cl)cc1`, the outcome (with Vaccinia virus; in data set [5]; in [6]) was inactive. Besides, the CC50 at 96 h in [1] is above 100 µM; in data set [2] it was 55 µM; in data set [4], 85 µM; in data set [8], 92 µM. For the same molecule, the EC50 is 21 µM in data set [3]; above 92 µM in the data set on Poliovirus 1; 20 µM in data set [7]; 24 µM in the data set on Coxsackievirus B2; above 55 µM with Yellow fever virus.

For `Brc1ccc(/N=N\C2=C3CCCCN3CCC2)cc1`, the result (in the data set with Vaccinia virus; in data set [5]; in [6]) was inactive. Besides, the half-maximal cytotoxic concentration (CC50) at 96 h in data set [1] turned out to be 27 µM; in data set [2], 62 µM; in data set [4] it was 59 µM; in data set [8], 92 µM. Moreover, the EC50 in data set [3] is above 59 µM; in the data set on Poliovirus 1, above 92 µM; in [7], above 92 µM; in the data set with Coxsackievirus B2, 10 µM; with Yellow fever virus, at least 62 µM.

As to `CN1CCC/C1=C\N=N\c1ccc(F)cc1`, the outcome (with Vaccinia virus; in data set [5]; in data set [6]) was inactive. Moreover, the CC50 at 96 h turned out to be 100 µM in data set [1], 80 µM in [2], 59 µM in data set [4] and 75 µM in data set [8]. The EC50 was 18 µM in data set [3]; above 75 µM in the data set with Poliovirus 1; 12 µM in data set [7]; above 75 µM with Coxsackievirus B2; 36 µM with Yellow fever virus.

Regarding `Clc1ccc(/N=N\C2=C3CCCCN3CCC2)cc1Cl`, the result (in the data set with Vaccinia virus; in [5]; in [6]) was inactive. For the same molecule, the cytotoxic concentration (CC50) at 96 h was 35 µM in data set [1], 54 µM in data set [2], 30 µM in data set [4] and above 100 µM in data set [8]. Besides, the EC50 in data set [3] is above 30 µM; in the data set with Poliovirus 1 it was above 100 µM; in data set [7], above 100 µM; in the data set with Coxsackievirus B2 it was 38 µM; in the data set on Yellow fever virus it was above 54 µM.

As for `CN1CCC/C1=C\N=N\c1ccc(Br)cc1`, the outcome (with Vaccinia virus; in data set [5]; in data set [6]) was inactive. In addition, the CC50 at 96 h in [1] is 23 µM; in [2], above 100 µM; in data set [4], above 100 µM; in [8] it was above 100 µM. In addition, the EC50 in [3] is 11 µM; with Poliovirus 1, above 100 µM; in [7] it was 20 µM; in the data set with Coxsackievirus B2, 36 µM; with Yellow fever virus, above 100 µM.

For the molecule `CCOC(=O)c1ccc(/N=N/C=C/N2CCCCC2)cc1`, the outcome (with Vaccinia virus; in data set [5]; in data set [6]) was inactive. Besides, the CC50 at 96 h is 33 µM in data set [1], above 100 µM in data set [2], above 100 µM in [4] and above 100 µM in data set [8]. The EC50 in data set [3] is above 100 µM; in the data set on Poliovirus 1, 27 µM; in data set [7], above 100 µM; in the data set on Coxsackievirus B2 it was 35 µM; in the data set with Yellow fever virus, above 100 µM.

`CN1/C(=C\N=N\c2ccc(Cl)cc2)C(C)(C)c2ccccc21`: the outcome (with Vaccinia virus; in data set [5]; in data set [6]) was inactive. The CC50 at 96 h in data set [1] was 55 µM; in data set [2], 21 µM; in data set [4], 72 µM; in data set [8] it was above 100 µM. Besides, the 50% effective concentration (EC50) is above 72 µM in data set [3]; above 100 µM in the data set with Poliovirus 1; above 100 µM in data set [7]; above 100 µM with Coxsackievirus B2; above 21 µM in the data set with Yellow fever virus.

For the molecule `CCOC(=O)c1ccc(/N=N/C=C/N2CCCC2)cc1`, the result (in the data set with Vaccinia virus; in data set [5]; in data set [6]) was inactive. The CC50 at 96 h in data set [1] was 26 µM; in data set [2] it was above 100 µM; in data set [4] it was 100 µM; in [8], above 100 µM. Moreover, the EC50 in data set [3] is above 100 µM; in the data set on Poliovirus 1, above 100 µM; in data set [7], above 100 µM; in the data set with Coxsackievirus B2, 50 µM; in the data set on Yellow fever virus, above 100 µM.
